Measured values reported in the EternaBench riboswitch data.

System: MS2 coat protein
Test: apparent Kd, MS2 coat protein; higher = weaker binding; RNA-MaP array; FMN 200 µM where present
Procedure, shortened: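 Designs were transcribed by stalled E. coli RNA polymerase on Illumina sequencing-chip clusters. They were titrated with SNAP-549-labelled MS2 coat protein from 0.7 or 1.5 nM, doubling to 3 µM, without and then with constant ligand. Buffer: 100 mM Tris-HCl pH 7.5, 80 mM KCl, 4 mM MgCl2, BSA, DTT, yeast tRNA, Tween-20. Green signal was normalised to red-channel RNA signal and control-cluster median Fmax. Apparent Kd is the median of filtered per-cluster binding-curve fits.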

[1] = designed as: OFF switch for flavin mononucleotide, no ligand
[2] = ligand present: flavin mononucleotide, designed as: OFF switch for flavin mononucleotide
[3] = designed as: ON switch for flavin mononucleotide, no ligand
[4] = ligand present: flavin mononucleotide, designed as: ON switch for flavin mononucleotide

Sequence	apparent Kd [1] [nM]	apparent Kd [2] [nM]	apparent Kd [3] [nM]	apparent Kd [4] [nM]
GCACUUUUAUUUGAACCGAUACGAACAUGAGGAUCACCCAUGUAGGAUAUGCUUAAAGUUGUGAUGCAGAAGGACAUUUAGUGC	9.18	10.7		
GCAGAUCAAGUGAGGAUAUCGUCUACCUCGGUAGUCGAGAAGGCACAUGAGGAUCACCCAUGUGAUUGAUCUGC	18.5	25.9		
GCAGCAAUCUAAAACAUGAGGAUCACCCAUGUCGAGAGAUAUGAGGAUAUGCAUCGGAUGAAGAUGCAGAAGGCAUUGUGCUGC			8.66	6.35
GCAGCACUUUAUUACAUGAGGAUCACCCAUGUCGAUUGUUAUGAGGAUAUGCAUCGGAUGAAGAUGCAGAAGGCAUUGUGCUGC			7.24	6.04
GCAGGAUAAGUCAGGAUAUACCUAUGGAUACAUAGGUAGAAGGGACAUGAGGAUCACCCAUGUGACUCGCCUGC	29.5	100		
GCAGGUUUACGAGGAUAUGGGUGGUACGGACAUGAGGAUCACCCAUGUCUCCCAGAAGGCGUAGCCUAACAAAGAGAACAGGAG			111	19.2
GCAGUAAAUAAAUGCACAUGAGGAUCACCCAUGUGGGAGGCACAGGAUAUCGCACCAUAGUGGCGCGAGAAGGGUGAUAAUCUC			416	57.8
GCAGUACGCCUGGCAAUUUGCAAGCAGGAUAUCAGGCACCGUGAGACAUGAGGAUCACCCAUGUCUGAGAAGGGCUGGAGUUGC	9.68	18.9		
GCAUAUCAGGGAGGAUAUGACAUGAGGAUCACCCAUGUAAUUAUGGCUCUGUCAGAAGGCCCAUCGUCACUAUAGUGACGAGAC	370	139		
GCAUGCAAGUAGAAGGACGGAUAUUUUGAAAACGUAGGAUAUACAGAAUCAUAUCCACAAGGUUACAUGAGGAUCACCCAUGUA	8.19	8.08		
GCAUGCGUUCGAGGAUAUCGGUGAGAAACGGAACGAGAAGGCGAUCGAAUGUCUCAUCUUAUGAACAUGAGGAUCACCCAUGUA			299	83.2
GCAUUGAUAACAGGAUAUAUGAAUCCUACAUGAGGAUCACCCAUGUAGGUGAUCAGCCGUGAUUAGUAGAAGGGUUAUCAAUGC			13	6.49
GCCAACUCGUGAGGAUAUGGCACCUUAUUGGUGCCAGAAGGCAUGUCAAUUGACAUGAGGAUCACCCAUGUAUUAUAGUUGGCA			563	88.2
GCCAGAGCAGGAUAUUCAAUAAUCCACAUGAGGAUCACCCAUGUCCAGCGAAAGCUGGAGGGAGAAGGGCUCUGGC	94.2	35.1		
GCCAGAGCAGGAUAUUCAAUAUUCCACAUGAGGAUCACCCAUGUCCUGCGAAAGCAGGAGGGAGAAGGGCUCUGGC	69.5	25.5		
GCCAGAGGAGGAUAUCUAAUAUAUCACAUGAGGAUCACCCAUGUCCAGCGAAAGCUGGAGGGAGAAGGCCUCUGGC	149	29.8		
GCCAGGCGAGGAUAUGCGAGGUAGCCUUUGUCCGGAUACUGACAUGAGGAUCACCCAUGUAGAAGGUGCCUAGG	70.2	258		
GCCAUCACAUGAGGAUAUGCUCCCGUUUCGGGAGCAGAAGGCGUGUCAUAAGACAUGAGGAUCACCCAUGUAGUUAAGAUGGCA			399	12.7
GCCAUCGCAUGAGGAUAUGCUCCCGUUUCGGGAGCAGAAGGCAUGUCAAAAGACAUGAGGAUCACCCAUGUAGUUAAGAUGGCA			122	7.89
GCCAUCGCAUGAGGAUAUGGACAGCUUUGCUGUCCAGAAGGCAUGUCAAUAGACAUGAGGAUCACCCAUGUAGUUAAGAUGGCA			771	52.2
GCCAUCGCAUGAGGAUAUGGACAGGUUUCCUGUCCAGAAGGCAUGUCAUAAGACAUGAGGAUCACCCAUGUAGUUAAGAUGGCA			908	45.9
GCCAUCGCGUGAGGAUAUGGCACCGUUUCGGUGCCAGAAGGCAUGUCAAAUGACAUGAGGAUCACCCAUGUAGUUAAGAUGGCA			180	13.2
GCCAUCGUAUGAGGAUAUGGCACCGAAACGGUGCCAGAAGGCAUGUCAAUAGACAUGAGGAUCACCCAUGUUUUAUCGAUGGCA			89.7	23.5
GCCCUCGCUGAGGAUAUUAUCUGGCUCGAUUGAUAAGAAGGCAGUACAUGAGGAUCACCCAUGUGGUUCGUUCG	69.5	265		
GCCUAUUCGUGCAGUUAAGGAGCUCAGGAUAUCGCAAUAACAUGAGGAUCACCCAUGUCCGAAUACGAGAAGGGAGGUCCGACG			140	13.9
GCCUUAUCCGUCAGGAUAUACAUUUGUUAGUUGUUGUAGAAGGGACAUGAGGAUCACCCAUGUACAUUACAUUG	19.4	22.4		
GCCUUAUCCGUCAGGAUAUACAUUUUUUAGUUGUUGUAGAAGGGACAUGAGGAUCACCCAUGUACAUUACAUUG	21.1	21.8		
GCGAACUGUGUAGGAUAUUGAGCACUUUUGGAGCAAGAAGGACACCAAGUGCUGACUAUACAUGAGGAUCACCCAUGUUCAGCA			30.9	17.1

Sequence	apparent Kd [1] [nM]	apparent Kd [2] [nM]	apparent Kd [3] [nM]	apparent Kd [4] [nM]
GCGAUUAAGUAGAAGGUACGUUAUAAGUCAAUGUAAGGAUAUACUGACAUGAGGAUCACCCAUGUUUAAUUUGUUUACUGUCGC			7.34	5.7
GCGAUUUUGUAAGGAUAUACACGAGUUUCAAGUGUAGAAGGUACUUACAUGAGGAUCACCCAUGUAUACUUGGAUAAUAGUCGC			27.9	23.3
GCGAUUUUUAGAUUUUAAUAAUUUACAGAAGGUGAUAUACUUACAUGAGGAUCACCCAUGUUAUUCAAGGAUAUGUAGAUACUC			308	31
GCGGAAGGCACAGGAUAUCGUCCUUAGUUGGUACGAGAAGGGUGGCGCUGCCACAUGAGGAUCACCCAUGUGCCUUGACUAUAG			245	1180
GCGUACAUAUCAGGAUAUCAUAUUAUUGUUUAACUCAGUGUAUACAUGAGGAUCACCCAUGUUCUUGAGAAGGGAUAUGUACGC	8.15	8.79		
GCGUACAUAUCAGGAUAUCAUUGAAUGGAUUAACACAGUGAAUACAUGAGGAUCACCCAUGUGCUUGAGAAGGGAUUACAACGC	10.9	9.4		
GCGUACUGAGGAUAUACAUGAGGAUCACCCAUGUGACACAGCGUUUAGUGAUGAAUUUGUAGAAGGCAGUAGGC	146	219		
GCGUAUAUAUUAUUUAUUUAACUGUCAGAAGGUGAGAAGACGACAUGAGGAUCACCCAUGUUAUUCAAGGAUAUGAUAAUGCGC			13.5	8.94
GCGUCACAAUUAGAACCGAUACGAACAUGAGGAUCACCCAUGUAGGAUAUGCUAGAAGUUGAGUUGCAGAAGGACAUUUAUCGC	11.1	10.6		
GCGUCAGAAUUAAUUGUGACAGACAGAAGGCAAUAGUAUGUGACCGACAUGAGGAUCACCCAUGUUGAGGAUAUGUAUUGACGC	5.26	6.53		
GCGUCAGAAUUAAUUGUGACAUACAGAAGGCAAUAGUUUAUUUCAGACAUGAGGAUCACCCAUGUUGAGGAUAUGUAUUUACUC	8.92	7.82		
GCGUCGUCGACUGAUAACAAGCCUAGAAGGCGGACAUGAGGAUCACCCAUGUCUGAUCCUCGGCCCGAGGAUAUAGGUUAAUGG	28.6	13.4		
GCGUGGUGUCUAGGAUAUGCCGUGCAACGAGGAGCAGAAGGAGACAUGAGGAUCACCCAUGUAAGCUUAGCCGCUCACAGAGGG	26.8	73.7		
GCGUGUCAUGUAGGAUAUGACACAGGAAACUGGUCAGAAGGACAUGAGGAUCACCCAUGUAAAAUGUUCAAGAAUAACACAUGC	50.6	185		
GCGUUAGUAUCACAUGUAUUACAUGAGGAUCACCCAUGUUACUAGGAUAUGUAUUAGAAUUAUCAACAGAAGGAGUAAUAACGC	12.6	20.3		
GCGUUGAACGAGAAGGCCAAUACAUGAGGAUCACCCAUGUAGUGAAGUAUUGGAGGAUAUCGAUCGUCGUCUCAUGAGCAACGC	8.88	25.3		
GCGUUGUACGAGAAGGCCAAUACAUGAGGAUCACCCAUGUAAAGUUGUAAUGGAGGAUAUCGAACACAUUCAAUAAUGCAACGC	8.29	5.66		
GCUAGGCAUGUCAGGAUAUGCUGAACCUUGGUUCAGCAGAAGGGACAUGAGGAUCACCCAUGUGCCAACCUAGC	57.4	613		
GCUAGUAUUGCAGGAUAUUGAGAAUAAUUAUUACAAGAAGGGCAUAACAUGAGGAUCACCCAUGUAUUCCUUAGUGAUACUAGC	6.24	6.07		
GCUAGUAUUGCAGGAUAUUGAGAAUAAUUAUUCCAAGAAGGGCAUAACAUGAGGAUCACCCAUGUAUUCCUUAGUGAUACUAGC	4.39	4.44		
GCUAGUAUUGCAGGAUAUUGAGAAUAAUUUUGGCAAGAAGGGCAUAACAUGAGGAUCACCCAUGUAUUCCUUAGUGAUACUAGC	6.58	6.11		
GCUAGUAUUGCAGGAUAUUGAGAUUAAUUAAGGCAAGAAGGGCAUUACAUGAGGAUCACCCAUGUUUUCCUUAGUCAUACUAGC	7.12	7.4		
GCUAGUCAUGUCAGGAUAUGCUGAACCUUGGUUCAGCAGAAGGGACAUGAGGAUCACCCAUGUGCCUAACUAGC	42.1	402		
GCUAUCAAUGUCAGGAUAUUUAUUUGGGCUUAAUUGAAGAAGGGACAUGAGGAUCACCCAUGUGGCGCAGAGUU	36.9	202		
GCUAUCGAUGUAGGAUAUGAUAUAGAAACUAUGUCAGAAGGACAUGAGGAUCACCCAUGUCAAUGGAUGGAGAGAAGAGAUGGC	26.7	52.5		
GCUCAUAUCACAGGAUAUGGCCAGCAAAUUUGGCCAGAAGGGUGAUUCAUAUUAAAAUCACAUGAGGAUCACCCAUGUACGGCA			166	321
GCUCUUGUCAAGAAGGGCUCGCGGUACGCUGCAGCAGGAUAUUGACAUGAGGAUCACCCAUGUCGACCGGAACAUCUUUGAGGG	13.3	134		
